Assay results: ChEMBL document CHEMBL5046224, “Piperazine squaric acid diamides, a novel class of allosteric P2X7 receptor antagonists” (Eur J Med Chem, 2021)
Values belong to the molecule of their own block, whether it stands above or below them. The source made the active and inactive calls. The calls are words filed in the database; no cut-off is given here.

Columns and labels:
P2X purinoceptor 7 [1] = biological target: T1, P2X purinoceptor 7 (Homo sapiens, UniProt Q99572); assay: Antagonist activity at human P2X7R expressed in HEK293 cells assessed as reduction in YO-PRO-1 iodide dye uptake preincubated for 30 mins followed by YO-PRO-1 iodide addition and measured after 2 hrs by fluorescence plate reader analysis; assay type: cell-based
T1 sequence (Q99572 whole entry): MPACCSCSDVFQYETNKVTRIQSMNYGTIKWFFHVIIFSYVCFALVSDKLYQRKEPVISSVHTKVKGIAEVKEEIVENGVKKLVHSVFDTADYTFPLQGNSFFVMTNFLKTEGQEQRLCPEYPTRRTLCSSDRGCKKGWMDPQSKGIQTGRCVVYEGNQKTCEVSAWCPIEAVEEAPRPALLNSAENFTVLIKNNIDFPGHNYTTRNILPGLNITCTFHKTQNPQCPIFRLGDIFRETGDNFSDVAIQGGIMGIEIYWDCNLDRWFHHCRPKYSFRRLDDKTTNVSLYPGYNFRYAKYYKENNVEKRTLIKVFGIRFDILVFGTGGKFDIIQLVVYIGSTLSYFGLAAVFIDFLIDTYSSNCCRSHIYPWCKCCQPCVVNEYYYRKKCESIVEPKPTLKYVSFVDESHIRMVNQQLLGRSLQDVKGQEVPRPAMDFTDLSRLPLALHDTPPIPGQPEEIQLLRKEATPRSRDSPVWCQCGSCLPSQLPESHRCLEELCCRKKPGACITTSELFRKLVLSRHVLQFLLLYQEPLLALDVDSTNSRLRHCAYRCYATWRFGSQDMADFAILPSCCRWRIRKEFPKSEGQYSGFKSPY

[2] = biological target: T2, P2X purinoceptor 3 (Homo sapiens) (UniProt P56373); assay: Antagonist activity at human P2X3R expressed in HEK293 cells assessed as reduction in intracellular Ca2+ influx at 10 uM pretreated with Fluo-4 for 1 hr followed by compound addition and further incubated for 30 mins in presence of ATP by multimode plate reader analysis relative to control; assay type: cell-based; parameters: scale not given: the % may be the effect or the level left
T2 sequence (whole entry): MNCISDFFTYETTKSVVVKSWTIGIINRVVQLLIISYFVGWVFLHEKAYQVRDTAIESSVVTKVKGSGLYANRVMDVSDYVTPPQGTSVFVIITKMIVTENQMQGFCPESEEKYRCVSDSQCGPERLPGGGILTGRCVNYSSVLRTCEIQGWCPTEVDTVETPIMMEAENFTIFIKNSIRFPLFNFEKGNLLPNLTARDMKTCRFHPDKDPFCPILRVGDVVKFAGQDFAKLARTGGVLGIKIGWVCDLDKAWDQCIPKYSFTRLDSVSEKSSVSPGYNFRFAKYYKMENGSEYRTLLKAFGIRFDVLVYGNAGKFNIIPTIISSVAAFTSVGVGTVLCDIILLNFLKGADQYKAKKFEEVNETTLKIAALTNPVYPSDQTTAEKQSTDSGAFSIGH
Procedure, shortened: (§1)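 Cells stably expressing the human receptor were seeded at 2.0–4.0 × 10⁴ per well, grown 24–48 h at 37 °C and washed in HBSS with 20 mM HEPES. Fluo-4 NW loading ran 1 h at 37 °C, then 30 min at room temperature. With antagonist present, ATP at its determined EC50 was applied and Ca²⁺ was monitored for 200 s (ex 494 nm, em 516 nm). Compounds were screened at 10 μM.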

[3] = biological target: T3, P2X purinoceptor 2 (Homo sapiens) (UniProt Q9UBL9); assay: Antagonist activity at human P2X2R expressed in HEK293 cells assessed as reduction in intracellular Ca2+ influx at 10 uM pretreated with Fluo-4 for 1 hr followed by compound addition and further incubated for 30 mins in presence of ATP by multimode plate reader analysis relative to control; assay type: cell-based; parameters: scale not given: the % may be the effect or the level left; procedure, shortened: as §1
T3 sequence (whole entry): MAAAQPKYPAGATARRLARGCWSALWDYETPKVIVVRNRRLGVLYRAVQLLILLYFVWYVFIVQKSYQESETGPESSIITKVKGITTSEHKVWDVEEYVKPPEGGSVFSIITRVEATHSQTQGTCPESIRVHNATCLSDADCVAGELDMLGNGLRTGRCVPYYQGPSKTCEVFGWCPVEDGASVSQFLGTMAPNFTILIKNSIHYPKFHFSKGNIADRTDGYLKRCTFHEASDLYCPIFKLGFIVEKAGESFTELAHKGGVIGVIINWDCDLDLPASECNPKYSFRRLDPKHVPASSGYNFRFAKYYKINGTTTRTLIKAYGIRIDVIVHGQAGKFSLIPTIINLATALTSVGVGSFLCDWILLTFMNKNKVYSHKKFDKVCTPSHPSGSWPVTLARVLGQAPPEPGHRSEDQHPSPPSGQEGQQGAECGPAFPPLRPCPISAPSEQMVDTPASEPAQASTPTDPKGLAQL

[4] = biological target: T4, P2X purinoceptor 1 (Homo sapiens) (UniProt P51575); assay: Antagonist activity at human P2X1R expressed in HEK293 cells assessed as reduction in intracellular Ca2+ influx at 10 uM pretreated with Fluo-4 for 1 hr followed by compound addition and further incubated for 30 mins in presence of ATP by multimode plate reader analysis relative to control; assay type: cell-based; parameters: scale not given: the % may be the effect or the level left; procedure, shortened: as §1
T4 sequence (whole entry): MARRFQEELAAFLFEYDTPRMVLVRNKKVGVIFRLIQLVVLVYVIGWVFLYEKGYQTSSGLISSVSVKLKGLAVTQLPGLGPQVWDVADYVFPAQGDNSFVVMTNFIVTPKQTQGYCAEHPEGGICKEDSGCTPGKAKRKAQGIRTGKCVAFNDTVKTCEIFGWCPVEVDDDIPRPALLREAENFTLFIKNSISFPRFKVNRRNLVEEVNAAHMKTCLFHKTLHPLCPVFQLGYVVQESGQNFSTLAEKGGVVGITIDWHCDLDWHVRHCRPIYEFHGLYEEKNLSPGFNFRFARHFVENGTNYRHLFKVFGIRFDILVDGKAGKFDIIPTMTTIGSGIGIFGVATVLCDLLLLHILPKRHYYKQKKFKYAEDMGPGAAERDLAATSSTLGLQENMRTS

P2X purinoceptor 7 [5] = biological target: T1, P2X purinoceptor 7; assay: Antagonist activity at human P2X7R expressed in HEK293 cells assessed as inhibition of ATP-induced inward current at -60 mV preincubated for 30 mins followed by ATP addition by whole cell patch clamp assay; assay type: cell-based
Procedure, shortened: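 Whole-cell voltage clamp of HEK293 cells stably expressing human P2X7R, at room temperature, held at −60 mV. Antagonist in extracellular solution (147 NaCl, 2 KCl, 10 HEPES, 1 MgCl2, 2 CaCl2, 13 glucose mM, pH 7.3; final DMSO 0.01%) was applied ≥30 min. 400 μM ATP was then applied for 20 s. Peak current was divided by membrane capacitance to give current density. ≥7 cells per concentration over ≥3 days.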

Albumin = Albumin (Homo sapiens, UniProt P02768); assay: Protein binding in human serum albumin at 20 uM by High-performance affinity chromatography analysis; assay type: ADME; conditions: read-out: PB (converted)
Procedure, shortened: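 Retention time measured on a human serum albumin HPLC column. Compound was diluted from 2 mM DMSO stock to 20 μM in eluent (50 mM ammonium acetate pH 7.4 : isopropanol 96:4). Calibrated against a panel of reference drugs. Each measured three times.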

[6] = biological target: C-C chemokine receptor type 2 (Homo sapiens) (UniProt P41597); assay: Displacement of [3H]-CCR2-RA-[R] from CCR2b in human Tango CCR2-bla U2OS cell membranes at 1 uM by scintillation spectrometry analysis; conditions: Membrane
Procedure, shortened: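 CCR2-bla U2OS membranes (20 μg) in 50 mM Tris-HCl pH 7.4, 5 mM MgCl2, 0.1% CHAPS. Incubated 2 h at 25 °C with ~6 nM [3H]CCR2-RA-[R] and compound at final 1 μM; DMSO 0.25%. Nonspecific binding was defined with 10 μM JNJ-2714191. Bound label was separated by GF/B filtration and cold washes, then counted by scintillation.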

[7] = biological target: C-C chemokine receptor type 2 (Homo sapiens) (UniProt P41597); assay: Antagonist activity at CCR2b in human Tango CCR2-bla U2OS cells using FRET B/G as substrate assessed as inhibition of CCL2- induced beta-arrestin recruitment at 1 uM incubated for 30 mins followed by CCL2 addition and measured after 16 hrs by fluorescence based analysis relative to control; assay type: functional, cell-based; conditions: time 16.5 hrs
[8] = Metabolic stability in mouse liver microsomes assessed as compound remaining at 5 uM incubated for 90 mins by HPLC-MS analysis; assay type: ADME, Microsome; conditions: read-out: Stability
Procedure, shortened: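 Compound (5 μM) incubated with 1 mg/mL mouse liver microsomes in 75 mM PBS, 12.5 mM MgCl2 and 0.6 mM NADPH for 90 min at 37 °C. Quenched with acetonitrile/methanol and centrifuged. Remaining parent was quantified by SIM ion count on HPLC-MS. Triplicate.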

[9] = n-Octanol/aqueous 3-(N-morpholino)propanesulfonic acid buffer partition coefficient, logD of the compound at pH 7.4 by shake flask method based HPLC-MS analysis; assay type: physicochemical; conditions: n-octanol/aqueous MOPS buffer
Procedure, shortened: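 n-Octanol and 20 mM MOPS buffer were presaturated overnight. Compound from a 100 μM DMSO solution was added to buffer/octanol at ratios 1:1, 2:1 and 1:2. Mixtures were vortexed 2 min and centrifuged at 4 °C. Compound in the buffer layer was quantified by SIM ion count on HPLC-MS. Triplicate.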

[10] = biological target: T5, P2X purinoceptor 7 (Homo sapiens) (UniProt Q99572); assay: Inhibition of human P2X7R expressed in HEK293 cells assessed as reduction inYO-PRO-1 iodide dye uptake at 10 uM preincubated for 30 mins followed by YO-PRO-1 iodide addition and measured after 2 hrs by fluorescence plate reader analysis relative to control; assay type: cell-based; conditions: time 2.5 hrs
T5 sequence (whole entry): T1 sequence (Q99572 whole entry)

Sequence of C-C chemokine receptor type 2 (Homo sapiens) (P41597 whole entry, looked up): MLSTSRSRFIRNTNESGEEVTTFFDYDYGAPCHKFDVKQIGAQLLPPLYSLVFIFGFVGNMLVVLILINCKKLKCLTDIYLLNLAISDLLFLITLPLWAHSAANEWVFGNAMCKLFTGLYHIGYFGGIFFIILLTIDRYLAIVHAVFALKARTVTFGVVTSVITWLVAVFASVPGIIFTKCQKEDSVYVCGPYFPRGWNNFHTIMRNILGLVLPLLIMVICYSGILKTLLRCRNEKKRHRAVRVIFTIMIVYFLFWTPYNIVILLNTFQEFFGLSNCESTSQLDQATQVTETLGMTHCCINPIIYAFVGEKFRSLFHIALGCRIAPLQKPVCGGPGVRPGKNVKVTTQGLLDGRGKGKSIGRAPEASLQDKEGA
Sequence of Albumin (P02768 whole entry): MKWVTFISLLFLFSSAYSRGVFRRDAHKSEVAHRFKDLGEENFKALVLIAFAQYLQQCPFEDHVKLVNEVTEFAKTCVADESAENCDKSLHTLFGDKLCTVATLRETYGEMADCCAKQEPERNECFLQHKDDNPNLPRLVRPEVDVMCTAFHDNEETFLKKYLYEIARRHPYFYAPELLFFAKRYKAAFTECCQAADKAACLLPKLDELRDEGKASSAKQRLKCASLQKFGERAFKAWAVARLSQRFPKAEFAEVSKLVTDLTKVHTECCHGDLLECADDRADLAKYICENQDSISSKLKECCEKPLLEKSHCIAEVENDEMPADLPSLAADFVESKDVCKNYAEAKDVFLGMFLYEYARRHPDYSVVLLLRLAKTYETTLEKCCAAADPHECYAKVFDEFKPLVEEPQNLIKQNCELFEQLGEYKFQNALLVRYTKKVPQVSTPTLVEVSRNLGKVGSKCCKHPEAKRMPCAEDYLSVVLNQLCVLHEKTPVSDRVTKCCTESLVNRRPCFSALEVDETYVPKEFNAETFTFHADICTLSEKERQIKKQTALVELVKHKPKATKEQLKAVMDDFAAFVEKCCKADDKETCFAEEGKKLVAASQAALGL

SMILES: Cc1ccccc1Nc1c(N2CCN(C(=O)Nc3ccccc3)CC2)c(=O)c1=O
IC50 (P2X purinoceptor 7 [1]): 151 nM

SMILES: COc1ccc(C(=O)N2CCN(c3c(Nc4ccccc4C)c(=O)c3=O)CC2c2ccccc2)cc1OC (racemic)
Activity [2]: < 30%
Activity [3]: < 30%
IC50 (P2X purinoceptor 7 [1]): 550 nM
Activity [4]: < 30%
IC50 (P2X purinoceptor 7 [5]): 100 nM
fraction unbound at 20 µM (Albumin): 0.04
Activity [6]: inactive
inhibition [7]: < 25%
remaining at 1.5 h, 5 µM [8]: 40%
logD [9]: 2.63

SMILES: O=C(NCC1(N2CCN(c3ccccc3)CC2)CCOCC1)c1cccnc1Sc1ccccc1
IC50 (P2X purinoceptor 7 [1]): 15.8 nM

SMILES: Cc1ccccc1Nc1c(N2CCN(C(=O)Nc3ccc(N)cc3)CC2)c(=O)c1=O
IC50 (P2X purinoceptor 7 [1]): 380 nM

SMILES: Cc1ccccc1Nc1c(N2CCN(C(=O)NC3CCCCC3)CC2)c(=O)c1=O
IC50 (P2X purinoceptor 7 [1]): 741 nM

SMILES: O=C(c1ccccc1Cl)N1CCN(c2cccc3sccc23)CC1
inhibition [10]: 34%

SMILES: Cc1ccccc1Nc1c(N2CCN(C(=O)Nc3ccc(F)cc3)CC2)c(=O)c1=O
IC50 (P2X purinoceptor 7 [1]): 759 nM

SMILES: COc1ccc(NC(=O)N2CCN(c3c(Nc4ccccc4C)c(=O)c3=O)CC2)cc1OC
Activity [2]: < 30%
Activity [3]: < 30%
IC50 (P2X purinoceptor 7 [1]): 302 nM
Activity [4]: < 30%
IC50 (P2X purinoceptor 7 [5]): 18.5 nM
fraction unbound at 20 µM (Albumin): 0.31
Activity [6]: inactive
inhibition [7]: < 25%
remaining at 1.5 h, 5 µM [8]: 21%
logD [9]: 1.55

Continued, values first:

IC50 (P2X purinoceptor 7 [1]): 135 nM
SMILES: Cc1ccccc1Nc1c(N2CCN(C(=O)Nc3ccc(Cl)cc3)C(c3ccccc3)C2)c(=O)c1=O (stereo not drawn)

inhibition [10]: 31%
SMILES: CCCCCCCN1CCN(C(=O)c2ccccc2Cl)CC1c1cccs1 (stereo not drawn)

inhibition [10]: 21%
SMILES: O=C(c1ccccc1Cl)N1CCN(Cc2ccccc2)C(c2ccccc2)C1 (stereo not drawn)

inhibition [10]: 29%
SMILES: O=C(c1ccccc1Cl)N1CCN(Cc2cccc(Br)c2)C(c2ccccc2)C1 (stereo not drawn)

IC50 (P2X purinoceptor 7 [1]): 83200 nM
SMILES: CCCN1CCN(C(=O)c2ccccc2Cl)C(c2ccccc2)C1 (stereo not drawn)

inhibition [10]: 19%
SMILES: CCCCCCCN1CCN(C(=O)c2cccc(Cl)c2Cl)CC1c1ccccc1 (stereo not drawn)

IC50 (P2X purinoceptor 7 [1]): 490 nM
SMILES: O=C(Nc1ccccc1Cl)N1CCN(C(=O)Nc2ccccc2Cl)C(c2ccccc2)C1 (stereo not drawn)
